Source: PubChem
E-sel inducer – induces E-selectin expression in human endothelial cells. P16581. HUVEC E-selectin immunofluorescence imaging; normalized: neutral wells 0, TNF-alpha wells 100. activation, % at 7.58 µM. 260,000 tested, 0.37% active;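 active = mean E-selectin-positive cell signal at least 10% of the positive control, reached in at least 60% of replicates, without over 20% cell loss; inconclusive = no rule given, readout overlaps actives, possibly toxicity-flagged; inactive = the rest, including those meeting only one limit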
Target sequence (P16581 whole entry, looked up): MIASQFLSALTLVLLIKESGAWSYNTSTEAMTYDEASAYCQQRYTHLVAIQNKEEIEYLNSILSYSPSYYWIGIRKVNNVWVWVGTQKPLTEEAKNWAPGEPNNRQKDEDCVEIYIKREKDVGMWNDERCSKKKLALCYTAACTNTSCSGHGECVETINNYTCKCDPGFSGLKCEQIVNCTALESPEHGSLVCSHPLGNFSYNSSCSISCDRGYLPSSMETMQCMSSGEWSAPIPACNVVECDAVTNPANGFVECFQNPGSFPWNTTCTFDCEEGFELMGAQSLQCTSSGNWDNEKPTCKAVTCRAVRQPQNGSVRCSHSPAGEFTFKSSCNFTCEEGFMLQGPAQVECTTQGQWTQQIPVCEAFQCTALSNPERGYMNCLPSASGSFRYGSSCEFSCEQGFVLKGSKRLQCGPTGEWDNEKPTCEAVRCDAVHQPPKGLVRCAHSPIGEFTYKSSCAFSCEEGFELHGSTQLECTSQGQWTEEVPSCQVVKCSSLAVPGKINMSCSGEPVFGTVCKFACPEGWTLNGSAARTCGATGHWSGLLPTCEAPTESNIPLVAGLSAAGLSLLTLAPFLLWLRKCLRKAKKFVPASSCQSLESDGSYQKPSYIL
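System: HUVEC, human umbilical vein endothelial cells; quantity: 3,000 cells/well; buffer or medium: EGM-2 medium, gelatin-coated wells; dosing: single-point compound dose; detection: immunofluorescence imaging; evaluation: % PE-positive cells; benchmarks: TNF-alpha, DMSO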
Cneo AK release – Cryptococcus neoformans lysis via adenylate kinase release | C. neoformans lysis, adenylate kinase release luminescence, 4 h; normalised: neutral wells 0, clomiphene wells 100 | lysis activity, % at 15 µM | 360,000 tested, 0.2% active;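 active = mean lysis activity across replicates of at least 80%, whatever share of replicates individually reach that level; inactive = mean lysis activity below 80%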
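read-out = cell lysis signal | test system = log-phase Cryptococcus neoformans yeast cells | input = cells at 5 × 10^6 per mL | medium = fresh YPD growth medium | signal = luminescent adenylate kinase detection reagent | timing = 4 h at 37 °C static, read 1 h later | dosing = single dose | controls = Clomiphene as positive lysis control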
DENV2 CPE rescue – DENV2-induced cell death inhibition; DENV2-infected cells, cytopathic effect rescue, plate reader; CPE inhibition, % at 9.99 µM; 350,000 tested, 1.7% active; AID 651640; in the data active = CPE inhibition above about 20%, passing the limit was not always enough; inconclusive = no clear call, values can overlap the other calls; tested in BHK-21 cells;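 note: 0% = median of neutral control wells and 100% = median of positive control wells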
miR122 inh – miR-122 inhibition in Huh7 cells | activation (reporter increase), % at 12.5 µM | 340,000 tested, 0.3% active | Huh7 miR-122 Renilla luciferase sensor, 48 h; neutral wells = 0, positive control = 100;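 active = mean replicate activation score at least 90 and every replicate individually at or above 90; inconclusive = only one of the two criteria met; inactive = neither criterion met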;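 note: higher luciferase means less miR-122 activity so hits act as miR-122 inhibitors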
rRNA inh HTS – selective bacterial rRNA inhibition in E. coli. AID 720706. GFP signal change (wild-type ribosome), % (no concentration beside the values). E. coli WT GFP vs humanized-ribosome RFP mutants, fluorescence, 24 h; hits give low values; DMSO median 0, no signal -100. 350,000 tested, 1.6% active;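 active = significant combined selectivity score with lowered wild-type GFP, culture density cut under 30%, mutant RFP and density less affected; inactive = any of these conditions unmet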
Active calls of the source: *; [ ] = remark or other dose. Hits are enriched below; roughly 3.1% of the tested compounds scored in any of these assays.

How did C[C@H](O)C#Cc1ccc2c(c1)O[C@H](CN(C)C(=O)C1CCCCC1)[C@H](C)CN([C@@H](C)CO)S2(=O)=O do in these assays?
Cneo AK release: 94*; DENV2 CPE rescue: -1; miR122 inh: 36[16.7 µM]; rRNA inh HTS: -5

Results for C[C@@H]1CN([C@H](C)CO)C(=O)c2cc(NC(=O)CCCN(C)C)ccc2O[C@@H]1CN(C)Cc1ccc2c(c1)OCO2 ?
E-sel inducer: 0; rRNA inh HTS: 1

Results for O=C(COc1ccc2ccccc2c1Br)N1CCCC1 ?
Cneo AK release: 0; DENV2 CPE rescue: -8; miR122 inh: -3; rRNA inh HTS: -26*

What do the screens show for `C[C@@H]1CCCCO[C@H](CN(C)CC2CCCCC2)[C@H](C)CN([C@H](C)CO)C(=O)c2cc(NS(=O)(=O)c3ccccc3)ccc2O1`?
E-sel inducer: 0; Cneo AK release: 5; DENV2 CPE rescue: 16; miR122 inh: -7[16.7 µM]; rRNA inh HTS: 1

Results for O=C(C[C@@H]1CC[C@H]2[C@@H](COC[C@H](O)CN2C(=O)Nc2ccc(C(F)(F)F)cc2)O1)NC1Cc2ccccc2C1 ?
E-sel inducer: 0; Cneo AK release: -2; DENV2 CPE rescue: 9; miR122 inh: 2[16.7 µM]; rRNA inh HTS: -35

Results for COc1ccccc1CN(C)C(=O)c1cccc(S(=O)(=O)N2CCCc3ccccc32)c1 ?
Cneo AK release: 1; DENV2 CPE rescue: 81*; miR122 inh: inconclusive

How did C/C=C/c1cnc2c(c1)C(=O)N([C@H](C)CO)C[C@@H](C)[C@H](CN(C)Cc1ccccc1F)O2 do in these assays?
E-sel inducer: 0; Cneo AK release: 4; DENV2 CPE rescue: 1; rRNA inh HTS: 2

How did Cc1ccc(NS(=O)(=O)c2cc(C(=O)NCc3ccncc3)ccc2C)cc1 do in these assays?
E-sel inducer: 0; Cneo AK release: -2; DENV2 CPE rescue: 9; miR122 inh: 117*; rRNA inh HTS: -14

Results for O=C(CNc1ccc(Cl)cc1)c1ccc(Br)cc1 ?
E-sel inducer: 3; Cneo AK release: 6; DENV2 CPE rescue: -8; miR122 inh: 17

How did COC(=O)C1=C(C)N(Cc2ccc(F)cc2)C(=S)NC1c1cccc(OC)c1 (stereo not drawn) do in these assays?
E-sel inducer: 2; DENV2 CPE rescue: 11; rRNA inh HTS: -22*

How did C[C@H](CO)N1C[C@H](C)[C@@H](CN(C)CC2CCCC2)Oc2ncc(C#Cc3ccccn3)cc2C1=O do in these assays?
E-sel inducer: 0; miR122 inh: 10[16.7 µM]; rRNA inh HTS: -1

What do the screens show for `COc1ccc(C(N)c2csc(Nc3cc(Oc4ccccc4)ncn3)n2)cc1` (stereo not drawn)?
E-sel inducer: 0; Cneo AK release: 2; DENV2 CPE rescue: 53*; miR122 inh: 1; rRNA inh HTS: -32

What do the screens show for `CCOc1cc(CNCCCN2CCOCC2)cc(Br)c1OCc1ccccc1Cl`?
Cneo AK release: 6; DENV2 CPE rescue: -9; miR122 inh: -26; rRNA inh HTS: -52

Results for CCC(=O)N1C[C@H](O)COC[C@H]2O[C@@H](CC(=O)NCc3ccc(Oc4ccccc4)cc3)CC[C@@H]21 ?
E-sel inducer: 0; Cneo AK release: 2; DENV2 CPE rescue: 92*; miR122 inh: 1[16.7 µM]; rRNA inh HTS: -6

How did C[C@@H]1CN([C@@H](C)CO)C(=O)Cc2cc(NS(=O)(=O)c3cccs3)ccc2O[C@@H]1CN(C)Cc1ccc(-c2ccccc2)cc1 do in these assays?
E-sel inducer: 0; Cneo AK release: 3; DENV2 CPE rescue: 44*; miR122 inh: -9[16.7 µM]; rRNA inh HTS: 1

How did COc1cc(C(=O)Oc2ccccc2N)cc(OC)c1OC do in these assays?
Cneo AK release: 92*; miR122 inh: 2

Results for C[C@]12c3[nH]c4ccc(Cl)cc4c3CCN1C(=O)[C@@H](CC(=O)NCc1ccco1)C[C@@H]2C(=O)N1CCCCC1 ?
E-sel inducer: 53*; Cneo AK release: 1; DENV2 CPE rescue: -3; miR122 inh: -7; rRNA inh HTS: -3

How did CN1C(=O)c2cc(NC(=O)c3cccc(C(F)(F)F)c3)ccc2OC[C@H]2O[C@@H](CC(=O)O)CC[C@H]21 do in these assays?
E-sel inducer: 0; Cneo AK release: 1; DENV2 CPE rescue: 2; rRNA inh HTS: -2

How did C[C@@H]1CN([C@@H](C)CO)C(=O)c2cc(NC(=O)CCCN(C)C)ccc2O[C@@H](C)CCCCO[C@H]1CN(C)CC1CCCCC1 do in these assays?
E-sel inducer: 0; Cneo AK release: 0; DENV2 CPE rescue: 3; miR122 inh: 4[16.7 µM]; rRNA inh HTS: 2

What do the screens show for `CCN(CC)c1ccc(S(=O)(=O)N2CCOCC2)cc1NC(=O)CN1C(=O)NC2(CCCC2)C1=O`?
E-sel inducer: 63*; Cneo AK release: -2; DENV2 CPE rescue: -2; miR122 inh: -3; rRNA inh HTS: 7

How did C[C@@H]1CCCCO[C@@H](CN(C)Cc2ccc(Cl)c(Cl)c2)[C@H](C)CN([C@H](C)CO)C(=O)c2cc(NS(=O)(=O)c3ccc(F)cc3)ccc2O1 do in these assays?
E-sel inducer: 0; Cneo AK release: 27; DENV2 CPE rescue: inconclusive; miR122 inh: -15[16.7 µM]; rRNA inh HTS: 1

How did COc1cc(CC2C(=O)Nc3ccccc32)cc(C)c1O (stereo not drawn) do in these assays?
E-sel inducer: 52*; Cneo AK release: 2; DENV2 CPE rescue: 6; rRNA inh HTS: 5

What do the screens show for `O=S(=O)(Nc1ccc(Cl)cc1)c1cccc2cccnc12`?
Cneo AK release: -2; DENV2 CPE rescue: 19; miR122 inh: 99*; rRNA inh HTS: -23

Results for O=C1CC(SCCc2nc3ccccc3[nH]2)C(=O)N1c1ccc(Cl)cc1 (stereo not drawn) ?
Cneo AK release: 0; miR122 inh: -4

Results for Cc1cc(C)nc(-n2nc(C)c3c(C(F)(F)F)cc(=O)[nH]c32)n1 ?
Cneo AK release: -1; miR122 inh: -3; rRNA inh HTS: 17

What do the screens show for `COc1ccc(CC2(CO)COc3ccccc3C2=O)cc1` (stereo not drawn)?
DENV2 CPE rescue: -8; rRNA inh HTS: -28*
